Test results as given in ChEMBL document CHEMBL1671756, “In vitro and in vivo antifungal susceptibilities of the Mucoralean fungus Cunninghamella” (2010).
Calls of active or inactive are those of the source. No cut-off for these calls is given here.

Tests used:
[1] = system: Cunninghamella bertholletiae; test: Antifungal activity against Cunninghamella bertholletiae FMR 9598 infected in neutropenic OF1 mouse assessed as increase in mouse survival rate at 60 mg/kg, po qd administered 1 day after infection for 7 days relative to untreated control; type: functional, organism-based; set-up: dose 60 mg/kg
Method in brief: (§1)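 Male OF1 mice, about 30 g, made neutropenic with cyclophosphamide 200 mg/kg i.p. plus 5-fluorouracil 150 mg/kg i.v. 1 day before challenge. Infected i.v. via the lateral tail vein with 1 × 10⁴ CFU of hemacytometer-counted sporangiospores in 0.2 ml saline. Ceftazidime 5 mg/day s.c. on days 1–7. Oral treatment started 24 h after challenge; 10 mice per group; checked daily for 20 days; Kaplan-Meier mean survival time, log-rank test.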

[2] = system: Cunninghamella bertholletiae; test: Antifungal activity against Cunninghamella bertholletiae UTHSC 04-2581 infected in neutropenic OF1 mouse assessed as increase in mouse survival rate at 60 mg/kg, po qd administered 1 day after infection for 7 days relative to untreated control; type: functional, organism-based; set-up: dose 60 mg/kg; method in brief: as §1
[3] = system: Cunninghamella bertholletiae; test: Antifungal activity against Cunninghamella bertholletiae UTSCH 05-2275 infected in diabetic OF1 mouse assessed as decreased fungal load in brain at 80 mg/kg, po qd administered 1 day post infection measured after 4 to 5 days relative to untreated control; type: functional, organism-based; set-up: dose 80 mg/kg
Method in brief: (§2)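 Diabetic male OF1 mice (streptozocin 210 mg/kg i.p.; glucose above 250 mg/dl) were challenged i.v. with 1 × 10⁵ CFU sporangiospores. Oral once-daily dosing from day 1 for 7 days; 10 mice per group. Killed at day 5 (day 4 if moribund). About half of each organ homogenized in saline; serial 10-fold dilutions plated on PDA for 24 h at 35°C; log₁₀ CFU/g tissue.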

[4] = system: Cunninghamella bertholletiae; test: Antifungal activity against Cunninghamella bertholletiae UTHSC 05-2275 infected in neutropenic OF1 mouse assessed as increase in mouse survival rate at 40 mg/kg, po qd administered 1 day after infection for 7 days relative to untreated control; type: functional, organism-based; set-up: dose 40 mg/kg; method in brief: as §1
[5] = system: Cunninghamella bertholletiae; test: Antifungal activity against Cunninghamella bertholletiae UTHSC 03-2241 infected in neutropenic OF1 mouse assessed as decreased fungal load in brain at 60 mg/kg, po qd administered 1 day post infection measured after 4 to 5 days relative to untreated control; type: functional, organism-based; set-up: dose 60 mg/kg
Method in brief: (§3)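 Neutropenic male OF1 mice (cyclophosphamide 200 mg/kg i.p. plus 5-fluorouracil 150 mg/kg i.v., day −1) were given 1 × 10⁴ CFU sporangiospores i.v. in 0.2 ml saline. Treatment from 24 h: 0.8 mg/kg i.v. or oral doses once daily; 10 mice per group. Killed at day 5 (day 4 if moribund). About half of brain, lungs and kidneys homogenized in saline; 10-fold dilutions plated on PDA for 24 h at 35°C; log₁₀ CFU/g tissue.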

[6] = system: Cunninghamella bertholletiae; test: Antifungal activity against Cunninghamella bertholletiae UTSCH 05-2275 infected in diabetic OF1 mouse assessed as decreased fungal load in lung at 80 mg/kg, po qd administered 1 day post infection measured after 4 to 5 days relative to untreated control; type: functional, organism-based; set-up: dose 80 mg/kg
Method in brief: (§4)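 Male OF1 mice (mean 30 g) made diabetic with a single i.p. dose of streptozocin 210 mg/kg; blood glucose >250 mg/dl at day 10 qualified. Ceftazidime 5 mg/day s.c. given on days 1–7. Challenge by lateral tail vein with 1 × 10⁵ CFU sporangiospores in 0.2 ml saline. Oral dosing once daily for 7 days, starting 1 day after challenge. Untreated controls. Ten mice per group.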

[7] = system: Cunninghamella bertholletiae; test: Antifungal activity against Cunninghamella bertholletiae UTHSC 05-2275 infected in neutropenic OF1 mouse assessed as decreased fungal load in lung at 40 mg/kg, po qd administered 1 day post infection measured after 4 to 5 days relative to untreated control; type: functional, organism-based; set-up: dose 40 mg/kg; method in brief: as §3
[8] = system: Cunninghamella bertholletiae; test: Antifungal activity against Cunninghamella bertholletiae UTHSC 05-2275 infected in neutropenic OF1 mouse assessed as increase in mouse survival rate at 60 mg/kg, po qd administered 1 day after infection for 7 days relative to untreated control; type: functional, organism-based; set-up: dose 60 mg/kg; method in brief: as §1
[9] = system: Cunninghamella bertholletiae; test: Antifungal activity against Cunninghamella bertholletiae UTSCH 05-2275 infected in diabetic OF1 mouse assessed as decreased fungal load in lung at 60 mg/kg, po qd administered 1 day post infection measured after 4 to 5 days relative to untreated control; type: functional, organism-based; set-up: dose 60 mg/kg; method in brief: as §4
[10] = system: Cunninghamella bertholletiae; test: Antifungal activity against Cunninghamella bertholletiae UTHSC 05-2275 infected in neutropenic OF1 mouse assessed as decreased fungal load in brain at 60 mg/kg, po qd administered 1 day post infection measured after 4 to 5 days relative to untreated control; type: functional, organism-based; set-up: dose 60 mg/kg; method in brief: as §3
[11] = system: Cunninghamella bertholletiae; test: Antifungal activity against Cunninghamella bertholletiae UTSCH 05-2275 infected in diabetic OF1 mouse assessed as decreased fungal load in brain at 40 mg/kg, po qd administered 1 day post infection measured after 4 to 5 days relative to untreated control; type: functional, organism-based; set-up: dose 40 mg/kg; method in brief: as §2
[12] = system: Cunninghamella bertholletiae; test: Antifungal activity against Cunninghamella bertholletiae UTHSC 05-2275 infected in neutropenic OF1 mouse assessed as increase in mouse survival rate at 25 mg/kg, po bid administered 1 day after infection for 7 days relative to untreated control
[13] = system: Cunninghamella bertholletiae; test: Antifungal activity against Cunninghamella bertholletiae UTHSC 06-1945 infected in neutropenic OF1 mouse assessed as increase in mouse survival rate at 60 mg/kg, po qd administered 1 day after infection; type: functional, organism-based; set-up: dose 60 mg/kg; method in brief: as §1
[14] = system: Cunninghamella bertholletiae; test: Antifungal activity against Cunninghamella bertholletiae UTHSC 06-1945 infected in neutropenic OF1 mouse assessed as decreased fungal load in kidney at 0.8 mg/kg, iv qd administered 1 day post infection measured after 4 to 5 days relative to untreated control; type: functional, organism-based; set-up: dose 0.8 mg/kg; method in brief: as §3
[15] = system: Cunninghamella bertholletiae; test: Antifungal activity against Cunninghamella bertholletiae UTSCH 05-2275 infected in diabetic OF1 mouse assessed as decreased fungal load in kidney at 0.8 mg/kg, iv qd administered 1 day post infection measured after 4 to 5 days relative to untreated control; type: functional, organism-based; set-up: dose 0.8 mg/kg
Method in brief: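 Diabetic OF1 mice (streptozocin 210 mg/kg i.p.; glucose >250 mg/dl) were infected i.v. with 1 × 10⁵ CFU, with ceftazidime cover. Ten per group were treated from day 1 and killed day 5, or day 4 if moribund. Half-organ homogenates (brain, lung, kidney) in 1 ml saline were serially diluted 10-fold on PDA, incubated 24 h at 35°C, and reported as log₁₀ CFU/g tissue.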

[16] = system: Cunninghamella bertholletiae; test: Antifungal activity against Cunninghamella bertholletiae UTHSC 03-2241 infected in neutropenic OF1 mouse assessed as increase in mouse survival rate at 0.8 mg/kg, iv qd administered 1 day after infection for 7 days relative to untreated control; type: functional, organism-based; set-up: dose 0.8 mg/kg
Method in brief: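 Male OF1 mice (~30 g) were made neutropenic with cyclophosphamide 200 mg/kg i.p. plus 5-fluorouracil 150 mg/kg i.v. 1 day before challenge. Challenge was 1 × 10⁴ CFU sporangiospores in 0.2 ml saline via the lateral tail vein. Mice got ceftazidime 5 mg/day s.c. on days 1–7. Dosing started 24 h post-challenge for 7 days. There were 10 mice/group, observed daily for 20 days. Kaplan-Meier analysis with log-rank test.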

CC[C@@H]([C@H](C)O)n1ncn(-c2ccc(N3CCN(c4ccc(OC[C@@H]5CO[C@@](Cn6cncn6)(c6ccc(F)cc6F)C5)cc4)CC3)cc2)c1=O [POSACONAZOLE]
Activity [1]: Active | Activity [2]: Active | Activity [3]: Active | Activity [4]: Active | Activity [5]: Active | Activity [6]: Active | Activity [7]: Active | Activity [8]: Active | Activity [9]: Active | Activity [10]: Active | Activity [11]: inactive | Activity [12]: inactive | Activity [13]: Active

C[C@@H]1[C@H](O)[C@@H](C)/C=C/C=C/C=C/C=C/C=C/C=C/C=C/[C@H](O[C@@H]2O[C@H](C)[C@@H](O)[C@H](N)[C@@H]2O)C[C@@H]2O[C@](O)(C[C@@H](O)C[C@@H](O)[C@H](O)CC[C@@H](O)C[C@@H](O)CC(=O)O[C@H]1C)C[C@H](O)[C@H]2C(=O)O [AMPHOTERICIN B]
Activity [14]: Active | Activity [15]: Active | Activity [16]: Active
